Measurements reported in ChEMBL document CHEMBL1165950, “Design and synthesis of new potent anticancer pyrazoles with high FLT3 kinase inhibitory selectivity” (Bioorg Med Chem, 2010).

What was measured:
Assay type in all cases: functional
[1] = tested on: MDA-MB-231; test: Cytotoxicity against human MDA-MB-231 cells assessed as cell growth at 10 uM; details: read-out: Activity
Outline: (§1)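 NCI-60 screen: cells grown in RPMI 1640 with 5% FBS and 2 mM L-glutamine, plated at 5000–40,000 cells/well according to doubling time, and preincubated 24 h at 37 °C, 5% CO2. The single 10 µM dose (DMSO stock) was added, then incubated 48 h. Cells were TCA-fixed and stained with 0.4% SRB, read at 515 nm, and growth % calculated against time-zero and control plates.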

[2] = tested on: UACC-257; test: Cytotoxicity against human UACC257 cells assessed as cell growth at 10 uM; details: read-out: Activity; outline: as §1
[3] = tested on: HCT-116; test: Cytotoxicity against human HCT116 cells assessed as cell growth at 10 uM; details: read-out: Activity
Outline: (§2)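 Single-dose NCI-60 screen at 10 µM. Cells were grown in RPMI 1640 with 5% FBS and 2 mM L-glutamine, then treated for 48 h at 37 °C. Protein was measured by SRB staining with absorbance at 515 nm. Percentage growth was recorded, and inhibition percentage was calculated as 100 minus growth percentage.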

[4] = tested on: SF-295; test: Cytotoxicity against human SF295 cells assessed as cell growth at 10 uM; details: read-out: Activity; outline: as §1
[5] = tested on: K562; test: Cytotoxicity against human K562 cells assessed as cell growth at 10 uM; details: read-out: Activity; outline: as §2
[6] = tested on: MCF7; test: Cytotoxicity against human MCF7 cells assessed as cell growth at 10 uM; details: read-out: Activity; outline: as §1
[7] = tested on: HL-60(TB); test: Cytotoxicity against human HL-60(TB) cells assessed as cell growth at 10 uM; details: read-out: Activity
Outline: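 NCI 60-cell panel screen at a single concentration of 10 µM. Cells are grown in RPMI 1640 with 5% FBS and 2 mM L-glutamine and read by SRB protein staining at 515 nm. Percent growth is measured relative to time-zero and untreated controls; inhibition % is 100 minus growth %.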

[8] = tested on: OVCAR-8; test: Cytotoxicity against human OVCAR8 cells assessed as cell growth at 10 uM; details: read-out: Activity; outline: as §1
[9] = tested on: UACC-62; test: Cytotoxicity against human UACC62 cells assessed as cell growth at 10 uM; details: read-out: Activity; outline: as §1
[10] = Growth inhibition of human NCI60 cells at 10 uM after 48 hrs by sulforhodamine B assay relative to control; details: NCI60, 48 h, read-out: GI
Outline: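 Single-dose NCI screen at 10 µM across the 60-line panel, 48 h exposure at 37 °C after a 24 h preincubation. Adherent cells were fixed with cold TCA and stained with 0.4% SRB, and absorbance was read at 515 nm. Inhibition % was taken as 100 minus growth %, and the mean across all lines was reported.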

[11] = tested on: SK-MEL-2; test: Cytotoxicity against human SK-MEL-2 cells assessed as cell growth at 10 uM; details: read-out: Activity; outline: as §1
[12] = tested on: OVCAR-5; test: Cytotoxicity against human OVCAR5 cells assessed as cell growth at 10 uM; details: read-out: Activity; outline: as §1
[13] = tested on: HT-29; test: Cytotoxicity against human HT-29 cells assessed as cell growth at 10 uM; details: read-out: Activity; outline: as §2
[14] = tested on: DU-145; test: Cytotoxicity against human DU145 cells assessed as cell growth at 10 uM; details: read-out: Activity; outline: as §2
[15] = tested on: IGROV-1; test: Cytotoxicity against human IGROV1 cells assessed as cell growth at 10 uM; details: read-out: Activity; outline: as §2
[16] = tested on: NCI/ADR-RES; test: Cytotoxicity against human NCI/ADR-RES cells assessed as cell growth at 10 uM; details: read-out: Activity; outline: as §1
[17] = tested on: NCI-H23; test: Cytotoxicity against human NCI-H23 cells assessed as cell growth at 10 uM; details: read-out: Activity; outline: as §1
[18] = tested on: SR; test: Cytotoxicity against human SR cells assessed as cell growth at 10 uM; details: read-out: Activity; outline: as §1
[19] = tested on: SNB-75; test: Cytotoxicity against human SNB75 cells assessed as cell growth at 10 uM; details: read-out: Activity; outline: as §1
[20] = tested on: SF-539; test: Cytotoxicity against human SF539 cells assessed as cell growth at 10 uM; details: read-out: Activity; outline: as §1
[21] = tested on: RXF 393; test: Cytotoxicity against human RXF393 cells assessed as cell growth at 10 uM; details: read-out: Activity; outline: as §1
[22] = tested on: OVCAR-4; test: Cytotoxicity against human OVCAR4 cells assessed as cell growth at 10 uM; details: read-out: Activity; outline: as §1
[23] = tested on: M14; test: Cytotoxicity against human M14 cells assessed as cell growth at 10 uM; details: read-out: Activity; outline: as §1
[24] = tested on: T47D; test: Cytotoxicity against human T47D cells assessed as cell growth at 10 uM; details: read-out: Activity; outline: as §1
[25] = tested on: EKVX; test: Cytotoxicity against human EKVX cells assessed as cell growth at 10 uM; details: read-out: Activity; outline: as §2
[26] = tested on: MDA-MB-435; test: Cytotoxicity against human MDA-MB-435 cells assessed as cell growth at 10 uM; details: read-out: Activity; outline: as §1
[27] = tested on: OVCAR-3; test: Cytotoxicity against human OVCAR-3 cells assessed as cell growth at 10 uM; details: read-out: Activity; outline: as §1
[28] = tested on: Malme-3M; test: Cytotoxicity against human MALME-3M cells assessed as cell growth at 10 uM; details: read-out: Activity; outline: as §1
[29] = tested on: SK-MEL-28; test: Cytotoxicity against human SK-MEL-28 cells assessed as cell growth at 10 uM; details: read-out: Activity; outline: as §1
[30] = tested on: TK-10; test: Cytotoxicity against human TK10 cells assessed as cell growth at 10 uM; details: read-out: Activity; outline: as §1
[31] = tested on: MOLT-4; test: Cytotoxicity against human MOLT4 cells assessed as cell growth at 10 uM; details: read-out: Activity; outline: as §1
[32] = tested on: NCI-H226; test: Cytotoxicity against human NCI-H226 cells assessed as cell growth at 10 uM; details: read-out: Activity; outline: as §1
[33] = tested on: HOP-62; test: Cytotoxicity against human HOP62 cells assessed as cell growth at 10 uM; details: read-out: Activity; outline: as §2
[34] = tested on: NCI-H460; test: Cytotoxicity against human NCI-H460 cells assessed as cell growth at 10 uM; details: read-out: Activity; outline: as §1
[35] = tested on: KM12; test: Cytotoxicity against human KM12 cells assessed as cell growth at 10 uM; details: read-out: Activity; outline: as §1
[36] = Cytotoxicity against human […] cells assessed as cell growth at 10 uM; details: read-out: Activity; outline: as §1
[37] = tested on: A498; test: Cytotoxicity against human A498 cells assessed as cell growth at 10 uM; details: read-out: Activity; outline: as §2
[38] = tested on: UO-31; test: Cytotoxicity against human UO31 cells assessed as cell growth at 10 uM; details: read-out: Activity; outline: as §1
[39] = tested on: U-251; test: Cytotoxicity against human U251 cells assessed as cell growth at 10 uM; details: read-out: Activity; outline: as §1
[40] = tested on: SK-OV-3; test: Cytotoxicity against human SKOV3 cells assessed as cell growth at 10 uM; details: read-out: Activity; outline: as §1
[41] = tested on: PC-3; test: Cytotoxicity against human PC3 cells assessed as cell growth at 10 uM; details: read-out: Activity; outline: as §1
[42] = tested on: A549; test: Cytotoxicity against human A549 cells assessed as cell growth at 10 uM; details: read-out: Activity; outline: as §2
[43] = Cytotoxicity against human Hs 578T cells assessed as cell growth at 10 uM; details: read-out: Activity; outline: as §2
[44] = tested on: SNB-19; test: Cytotoxicity against human SNB19 cells assessed as cell growth at 10 uM; details: read-out: Activity; outline: as §1
[45] = tested on: HCC 2998; test: Cytotoxicity against human HCC2998 cells assessed as cell growth at 10 uM; details: read-out: Activity; outline: as §2
[46] = tested on: LOX IMVI; test: Cytotoxicity against human LOXIMVI cells assessed as cell growth at 10 uM; details: read-out: Activity; outline: as §1
[47] = tested on: NCI-H322M; test: Cytotoxicity against human NCI-H322M cells assessed as cell growth at 10 uM; details: read-out: Activity; outline: as §1
[48] = tested on: NCI-H522; test: Cytotoxicity against human NCI-H522 cells assessed as cell growth at 10 uM; details: read-out: Activity; outline: as §1
[49] = tested on: SK-MEL-5; test: Cytotoxicity against human SK-MEL-5 cells assessed as cell growth at 10 uM; details: read-out: Activity; outline: as §1
[50] = tested on: HCT-15; test: Cytotoxicity against human HCT15 cells assessed as cell growth at 10 uM; details: read-out: Activity; outline: as §2
[51] = tested on: ACHN; test: Cytotoxicity against human ACHN cells assessed as cell growth at 10 uM; details: read-out: Activity; outline: as §2
[52] = tested on: COLO 205; test: Cytotoxicity against human COLO205 cells assessed as cell growth at 10 uM; details: read-out: Activity; outline: as §2
[53] = tested on: SF-268; test: Cytotoxicity against human SF268 cells assessed as cell growth at 10 uM; details: read-out: Activity; outline: as §1
[54] = tested on: SW-620; test: Cytotoxicity against human SW620 cells assessed as cell growth at 10 uM; details: read-out: Activity; outline: as §1
[55] = tested on: BT-549; test: Cytotoxicity against human BT549 cells assessed as cell growth at 10 uM; details: read-out: Activity; outline: as §2
[56] = tested on: CAKI-1; test: Cytotoxicity against human Caki1 cells assessed as cell growth at 10 uM; details: read-out: Activity; outline: as §2
[57] = tested on: HOP-92; test: Cytotoxicity against human HOP92 cells assessed as cell growth at 10 uM; details: read-out: Activity; outline: as §2
[58] = tested on: SN12C; test: Cytotoxicity against human SN12C cells assessed as cell growth at 10 uM; details: read-out: Activity; outline: as §1
[59] = tested on: 786-0; test: Cytotoxicity against human 786-0 cells assessed as cell growth at 10 uM; details: read-out: Activity; outline: as §2
[60] = tested on: MDA-MB-468; test: Cytotoxicity against human MDA-MB-468 cells assessed as cell growth at 10 uM; details: read-out: Activity; outline: as §1
[61] = tested on: CCRF-CEM; test: Cytotoxicity against human CCRF-CEM cells assessed as cell growth at 10 uM; details: read-out: Activity; outline: as §2

Cc1cc(O)cc(-c2nn(CC#N)cc2-c2ccnc(-c3ccccc3)c2)c1
growth at 10 µM [1]: 80.7%
growth at 10 µM [2]: 95.6%
growth at 10 µM [3]: 59.1%
growth at 10 µM [4]: 99.2%
growth at 10 µM [5]: 71.5%
growth at 10 µM [6]: 53.8%
growth at 10 µM [7]: 78.4%
growth at 10 µM [8]: 70.2%
growth at 10 µM [9]: 59.8%
inhibition of growth at 10 µM [10]: 16.4%
growth at 10 µM [11]: 86.1%
growth at 10 µM [12]: 93.2%
growth at 10 µM [13]: 61.9%
growth at 10 µM [14]: 103%
growth at 10 µM [15]: 72%
growth at 10 µM [16]: 66.7%
growth at 10 µM [17]: 93.5%
growth at 10 µM [18]: 80.3%
growth at 10 µM [19]: 43.2%
growth at 10 µM [20]: 83.5%
growth at 10 µM [21]: 151%
growth at 10 µM [22]: 77.7%
growth at 10 µM [23]: 81.3%
growth at 10 µM [24]: 59.2%
growth at 10 µM [25]: 101%
growth at 10 µM [26]: 97.8%
growth at 10 µM [27]: 107%
growth at 10 µM [28]: 133%
growth at 10 µM [29]: 85.2%
growth at 10 µM [30]: 84.2%
growth at 10 µM [31]: 71%
growth at 10 µM [32]: 77.7%
growth at 10 µM [33]: 92.7%
growth at 10 µM [34]: 93.3%
growth at 10 µM [35]: 97.2%
growth at 10 µM [36]: 84.5%
growth at 10 µM [37]: 84.3%
growth at 10 µM [38]: 64.5%
growth at 10 µM [39]: 87.4%
growth at 10 µM [40]: 84.6%
growth at 10 µM [41]: 88.7%
growth at 10 µM [42]: 85.5%
growth at 10 µM [43]: 84.6%
growth at 10 µM [44]: 87%
growth at 10 µM [45]: 89.2%
growth at 10 µM [46]: 95.6%
growth at 10 µM [47]: 116%
growth at 10 µM [48]: 57.2%
growth at 10 µM [49]: 75.4%
growth at 10 µM [50]: 54%
growth at 10 µM [51]: 74.4%
growth at 10 µM [52]: 108%
growth at 10 µM [53]: 99.6%
growth at 10 µM [54]: 87.6%
growth at 10 µM [55]: 93.5%
growth at 10 µM [56]: 82.4%
growth at 10 µM [57]: 57.3%
growth at 10 µM [58]: 77.6%
growth at 10 µM [59]: 67%
growth at 10 µM [60]: 61.8%
growth at 10 µM [61]: 85.8%
